Experimental data taken from ChEMBL document CHEMBL4138260, “Novel Naphthalimide Aminothiazoles as Potential Multitargeting Antimicrobial Agents” (ACS Med Chem Lett, 2017).
Values after ≈ are worked out from the molar mass of the structure shown. Active and inactive are the calls of the source. No cut-off for these calls is given here.

Columns and labels:
[1] = test system: Escherichia coli; experiment: Antimicrobial activity against Escherichia coli ATCC 25922 after 24 hrs by two fold serial dilution method; type: functional; conditions: for MIC: ATCC 25922, 24 h
How it was run: (§1)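 MICs by CLSI-recommended two-fold serial broth dilution against the listed bacterial strains.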

[2] = test system: Acinetobacter baumannii; experiment: Antimicrobial activity against Acinetobacter baumannii after 24 hrs by two fold serial dilution method; type: functional
How it was run: (§2)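 MIC determined in vitro by two-fold serial dilution, following the procedure recommended by the Clinical and Laboratory Standards Institute (CLSI).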

[3] = biological target: Albumin (Homo sapiens, UniProt P02768); experiment: Binding affinity to human serum albumin by UV-visible absorption spectroscopy; type: ADME; conditions: isolated protein
[4] = test system: Staphylococcus aureus; experiment: Antimicrobial activity against methicillin-resistant Staphylococcus aureus after 24 hrs by two fold serial dilution method; type: functional; how it was run: as §1
[5] = test system: Staphylococcus aureus; experiment: Antimicrobial activity against methicillin-resistant Staphylococcus aureus measured every 24 hrs post passages for 16 days; type: functional, organism-based
How it was run: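 Resistance-development study in MRSA, with MIC re-measured over serial passages. Norfloxacin and chloromycin were run alongside as reference drugs.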

[6] = test system: Pseudomonas aeruginosa; experiment: Antimicrobial activity against Pseudomonas aeruginosa after 24 hrs by two fold serial dilution method; type: functional; how it was run: as §1
[7] = Cytotoxicity against […] RAW264.7 cells assessed as cell viability at 128 ug/ml after 24 hrs by MTT assay; type: cell-based; conditions: read-out: Activity
How it was run: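 Cytotoxicity in […] RAW 264.7 macrophages by MTT assay at concentrations up to 128 μg/mL. Read-out was percent cell viability.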

[8] = test system: Staphylococcus aureus; experiment: Bactericidal activity against methicillin-resistant Staphylococcus aureus assessed as log reduction in bacterial count at 4 times MIC measured up to 7 hrs by time kill assay; type: functional
How it was run: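 Time-kill kinetics against MRSA with the compound at 4 × MIC. Viable bacteria were counted over time as log CFU/mL.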

[9] = test system: Staphylococcus aureus; experiment: Membrane permeabilization of methicillin-resistant Staphylococcus aureus cytoplasmic membrane at 12 times MIC after 60 mins by propidium iodide staining based fluorescence assay; type: functional, organism-based
How it was run: (§3)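 Cytoplasmic membrane permeabilization of MRSA or E. coli with propidium iodide. Fluorescence intensity of the compound/PI-treated bacterial mixtures was followed over time up to steady state, with two control groups run in parallel.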

[10] = test system: Escherichia coli; experiment: Potency index, ratio of norfloxacin MIC to compound MIC against Escherichia coli ATCC 25922; type: functional
[11] = test system: Escherichia coli; experiment: Potency index, ratio of chloromycin MIC to compound MIC against Escherichia coli ATCC 25922; type: functional
[12] = test system: Staphylococcus aureus; experiment: Antimicrobial activity against Staphylococcus aureus ATCC 25923 after 24 hrs by two fold serial dilution method; type: functional; how it was run: as §1
[13] = test system: DNA; experiment: Induction of methicillin-resistant Staphylococcus aureus DNA intercalation assessed as compound-DNA complex formation incubated for 1 hr by UV-visible absorption spectroscopy; type: nucleic-acid assay
[14] = test system: Escherichia coli; experiment: Membrane permeabilization of Escherichia coli cytoplasmic membrane at 12 times MIC after 60 mins by propidium iodide staining based fluorescence assay; type: functional, organism-based; how it was run: as §3
[15] = test system: Staphylococcus aureus; experiment: Antimicrobial activity against Staphylococcus aureus ATCC 29213 after 24 hrs by two fold serial dilution method; type: functional; how it was run: as §1
[16] = test system: Escherichia coli; experiment: Antimicrobial activity against Escherichia coli after 24 hrs by two fold serial dilution method; type: functional; how it was run: as §1
[17] = test system: Pseudomonas aeruginosa; experiment: Antimicrobial activity against Pseudomonas aeruginosa ATCC 27853 after 24 hrs by two fold serial dilution method; type: functional; how it was run: as §1
[18] = test system: Staphylococcus aureus; experiment: Antimicrobial activity against Staphylococcus aureus after 24 hrs by two fold serial dilution method; type: functional, organism-based; how it was run: as §2
[19] = test system: Enterococcus faecalis; experiment: Antimicrobial activity against Enterococcus faecalis after 24 hrs by two fold serial dilution method; type: functional, organism-based; how it was run: as §2
[20] = test system: Klebsiella pneumoniae; experiment: Antimicrobial activity against Klebsiella pneumoniae after 24 hrs by two fold serial dilution method; type: functional, organism-based; how it was run: as §2
[21] = test system: Acinetobacter baumannii; experiment: Potency index, ratio of chloromycin MIC to compound MIC against Acinetobacter baumannii; type: functional

Albumin, sequence (P02768 whole entry): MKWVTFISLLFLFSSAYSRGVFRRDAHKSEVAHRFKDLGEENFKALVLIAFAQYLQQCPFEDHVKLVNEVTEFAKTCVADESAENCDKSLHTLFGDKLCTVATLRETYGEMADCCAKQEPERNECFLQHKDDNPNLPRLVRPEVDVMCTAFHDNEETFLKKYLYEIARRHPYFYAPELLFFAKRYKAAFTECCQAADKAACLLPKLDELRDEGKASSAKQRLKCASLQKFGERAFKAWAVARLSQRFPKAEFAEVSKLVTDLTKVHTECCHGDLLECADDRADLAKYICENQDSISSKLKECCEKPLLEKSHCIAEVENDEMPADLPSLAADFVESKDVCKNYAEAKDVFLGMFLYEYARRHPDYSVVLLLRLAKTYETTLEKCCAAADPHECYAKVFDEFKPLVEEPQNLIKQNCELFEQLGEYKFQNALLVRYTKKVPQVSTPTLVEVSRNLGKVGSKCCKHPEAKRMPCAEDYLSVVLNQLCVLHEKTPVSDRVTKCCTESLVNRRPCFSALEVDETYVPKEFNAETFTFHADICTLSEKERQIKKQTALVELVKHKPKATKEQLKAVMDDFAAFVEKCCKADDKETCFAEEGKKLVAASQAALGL

Row | Structure (SMILES) | Activity [2] | Activity [4] | Activity [1] | Activity [6] | Activity [18] | Activity [19] | Activity [20] | Activity [12] | Activity [15] | Activity [16] | Activity [17] | other results
1 | CCn1cc(C(=O)O)c(=O)c2cc(F)c(N3CCNCC3)cc21 [NORFLOXACIN] | – | – | – | – | – | – | – | – | – | – | – | MIC [1]: 8 µg/mL (≈ 25.1 µM); MIC [2]: 8 µg/mL (≈ 25.1 µM)
2 | O=C1c2cccc3c(N4CCNCC4)ccc(c23)C(=O)N1Nc1nccs1 | inactive | – | – | – | – | – | – | – | – | – | – | Activity [3]: Active; MIC [4]: 4 µg/mL (≈ 10.5 µM); MIC [1]: 4 to 16 µg/mL (≈ 10.5 to 42.2 µM); Activity [5]: Active; MIC [6]: 4 to 16 µg/mL (≈ 10.5 to 42.2 µM); viability at 24 h, 128 ug/ml [7]: 80.1%; Activity [8]: >3 CFU/ml; Activity [9]: Active; Ratio [10]: 2; Ratio [11]: 4; MIC ([12]; ATCC 25923, 24 h): 4 µg/mL (≈ 10.5 µM); Activity [13]: Active; Activity [14]: Active; MIC ([15]; ATCC 29213, 24 h): 2 µg/mL (≈ 5.27 µM); MIC [16]: 4 to 16 µg/mL (≈ 10.5 to 42.2 µM); MIC ([17]; ATCC 27853, 24 h): 4 to 16 µg/mL (≈ 10.5 to 42.2 µM)
3 | CCCCCCCCCCN1CCN(c2ccc3c4c(cccc24)C(=O)N(Nc2nccs2)C3=O)CC1 | inactive | inactive | inactive | inactive | inactive | inactive | inactive | inactive | inactive | inactive | inactive | –
4 | CCCCCCCCCCCCN1CCN(c2ccc3c4c(cccc24)C(=O)N(Nc2nccs2)C3=O)CC1 | inactive | inactive | inactive | inactive | inactive | inactive | inactive | inactive | inactive | inactive | inactive | –
5 | O=C1c2cccc3c(N4CCOCC4)ccc(c23)C(=O)N1Nc1nccs1 | – | – | – | – | – | – | – | – | – | – | – | Ratio [21]: 2; MIC [2]: 8 µg/mL (≈ 21 µM)
6 | CCCCCCCCCCCCCCCCN1CCN(c2ccc3c4c(cccc24)C(=O)N(Nc2nccs2)C3=O)CC1 | inactive | inactive | inactive | inactive | inactive | inactive | inactive | inactive | inactive | inactive | inactive | –
7 | O=C1c2cccc3c(Br)ccc(c23)C(=O)N1Nc1nccs1 | Active | Active | Active | Active | Active | Active | Active | Active | Active | Active | Active | –
